# High-throughput results: PubChem BioAssay, several laboratories
# CRFR2-BP antag = CRF-BP/CRF-R2 complex antagonism | HEK293 CRF-R2/CRF-BP, CRF-induced calcium fluorescence | inhibition, % at 11.8 µM | 350,000 compounds, 0.59% hits | AID 588475;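 active means inhibition of the ligand-induced calcium signal above about 50% at the single tested concentration, limit read from the data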
# CSN deneddyl inh = inhibitors of human CSN-mediated cullin deneddylation; AID 651999; 360,000 compounds, 0.38% hits; Purified CSN, SCF-Nedd8-OG deneddylation, fluorescence polarization; Q92905; inhibition, % at 12.5 µM;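 active means pattern-corrected inhibition above about 35%, with an unprinted fluorescence ratio check between 0.5 and 1.5, limit read from the data, passing the limit was not always enough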;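 further: 0% = enzyme with substrate and 100% = substrate without enzyme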
#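 Material: purified human Csn5 enzyme expressed in HEK293T cells / Medium: Tris buffer pH 7.5, NaCl, DTT, Tween-20, trehalose, ovalbumin / Compound dosing: 12.5 µM single point / Schedule: 90 min incubation of compound, enzyme and substrate at room temperature / Signal: fluorescence polarization of the substrate / Control set: no-enzyme wells high, enzyme-with-substrate wells low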
# TPT1 inh = blocks Candida albicans tRNA 2'-phosphotransferase; 300,000 compounds, 0.81% hits; recombinant caTPT1, FP RNA substrate dephosphorylation; inhibition, % at 5 µM;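 active means inhibition above the mean of all tested compounds plus 3 SD, set per screening campaign, cut at about 24% in these data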;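 further: plate controls were DMSO alone for no effect and ferristatin control at 100 nM for full effect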
# Rpn11 block = inhibitors of human proteasome Rpn11; O00487; human 26S proteasome, Ub4-pepOG fluorescence polarization; 20S core pre-blocked with epoxomicin; calls only at 20 µM; 360,000 compounds, 0.59% hits; AID 588493;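 active means inhibition at 20 µM, scaled to each plate's controls, above about 33%, limit read from the data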
# Target sequence (O00487 whole entry, looked up): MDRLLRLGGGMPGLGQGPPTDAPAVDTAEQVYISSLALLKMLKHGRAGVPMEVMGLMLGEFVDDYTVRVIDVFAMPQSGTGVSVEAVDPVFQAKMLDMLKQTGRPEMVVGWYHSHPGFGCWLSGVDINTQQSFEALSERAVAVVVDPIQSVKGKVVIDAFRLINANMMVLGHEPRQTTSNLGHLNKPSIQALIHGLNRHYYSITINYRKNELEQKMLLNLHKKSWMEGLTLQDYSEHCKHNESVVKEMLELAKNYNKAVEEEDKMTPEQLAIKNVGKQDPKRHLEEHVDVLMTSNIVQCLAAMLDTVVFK
# HNF4A DNA FP = change in binding of human HNF4 alpha to DNA; P41235; HNF4a-FITC DNA binding, fluorescence polarization, 1 h; activity change, % at 10 µM; 360,000 compounds, 0.3% hits; AID 1224865; in the data active means activity change above about 30%, passing the limit was not always enough
# CRFR2-BP ag = agonists of human CRF-binding protein/CRF-R2 receptor complex; HEK293 CRF-R2/CRF-BP, calcium dye fluorescence (FLIPR); percent of saturating CRF peptide response; activation, % at 13.2 µM; 350,000 compounds, 0.46% hits; AID 588473;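 active means activation of at least 50%, plus an integration ratio under a set limit after plate pattern correction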;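 further: plate controls were neutral control wells without compound for no effect and CRF at EC100 for full effect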
# * hit, by the source's call; i = inactive; . = no result given. Rows were chosen to be rich in hits. Some 2.3% of all compounds tested hit in one or more screens of this group.
SMILES,CRFR2-BP antag,CSN deneddyl inh,TPT1 inh,Rpn11 block,HNF4A DNA FP,CRFR2-BP ag
CC(=O)c1cc(F)c(N2CCN(C(=O)C(C)(C)C)CC2)cc1C,74*,1,-2,i,-1,-5
COc1ccc(O)c(C(=O)c2cc(C#N)c(=O)n(-c3c(C)n(C)n(-c4ccccc4)c3=O)c2)c1,-5,23,21,i,23,86*
O=C1CN(C(=O)COC(=O)C2=COCCO2)c2ccccc2N1,9,-3,1,i,0,0
Nc1nnc(SCc2cc3c(cc2Cl)OCO3)s1,59*,-2,-2,i,1,-3
COc1ccc2ccccc2c1CNCCCN1CCOCC1,67*,6,0,i,0,-2
N=c1c(S(=O)(=O)c2ccc(Cl)cc2)cc2c(=O)n3ccccc3nc2n1Cc1ccco1,19,40*,8,i,5,13
CN1C(=O)c2cccc3c(N(C)C)ccc(c23)C1=O,-44,8,10,i,9,55*
Oc1[nH]c2ccccc2c1N=Nc1ccc(F)cc1,-59,-92,7,.,-94,62*
Cc1ccc(C)c(NC(=O)CSc2sc3c(O)cc(=O)[nH]c3c2C#N)c1,8,9,0,i,-2,1
Cc1cc([N+](=O)[O-])ccc1NCc1ccc2c(c1)OCCO2,53*,2,-2,i,4,-2
Cc1ccc2[nH]c(=O)c3cc(C(=O)NCCC(C)C)sc3c2c1,-58,-3,.,i,-1,-2
CCc1cc(=O)oc2cc3occ(C)c3cc12,-2,-9,-1,i,-2,4
Cc1ccc(C(=O)c2cc([N+](=O)[O-])ccc2N2CCCCC2)c(C)c1,-130,-4,0,i,8,133*
O=C(NC1CCSc2ccccc21)c1cc(S(=O)(=O)N2CCOCC2)ccc1F (stereo not given),14,-3,0,i,1,-1
COc1ccc(Cl)cc1S(=O)(=O)NCc1ccncc1,13,2,1,i,2,-2
COc1ccc(CNC(=O)Nc2ccc(C)c(C)c2)cc1,22,1,0,i,4,-2
CCC(c1nnnn1C1CCCC1)N1CCN(C/C=C/c2ccccc2)CC1 (stereo not given),.,2,.,i,0,.
CN(Cc1ccccc1)C(=O)c1[nH]cnc1C(=O)N[C@@H](CCCCNC(=O)OC(C)(C)C)C(=O)OC(C)(C)C,2,-1,1,i,-7,-5
CCNC(=O)/C(C#N)=C/c1c(N2CCCCCC2)nc2c(C)cccn2c1=O,-9,-5,-1,i,4,-1
Cc1ccc2nc(NCCC(=O)O)nc(-c3ccccc3)c2c1,38,0,-1,i,-1,146*
CCCn1nc([N+](=O)[O-])c(C(C#N)c2nc3ccccc3s2)c(Cl)c1=O (stereo not given),69*,-12,0,i,17,46
COc1ccc(C)cc1NC(=O)c1ccc(OCc2c(C)noc2C)cc1,6,-4,.,i,2,-1
CCOc1ccc(S(=O)(=O)N2CCN(C(=O)c3ccncc3)CC2)cc1,62*,0,4,i,-1,1
COc1ccc(/C=C2\SC(=S)N(C(Cc3ccccc3)C(=O)O)C2=O)cc1 (stereo not given),58*,-16,.,i,0,-1
C/C(=N\NC(=O)COc1ccccc1[N+](=O)[O-])c1cccc(NC(=O)c2ccncc2)c1,-6,-4,1,i,-1,-1
C#CCOCCOCCOCCNc1nc(N2CCN(C(=O)CCCCCCCCCCNC(=O)[C@H](CCCCN)n3cc(CCO)nn3)CC2)nc(N2CCN(C(=O)CCCCCCCCCCNC(=O)[C@H](CCCCN)n3cc(CCO)nn3)CC2)n1,-2,104*,0,i,131,9
COCCCn1c(SCC(=O)NCc2ccco2)nc2sc3c(c2c1=O)CCC3,-9,-2,-5,i,-1,-2
O=C(O)c1ccc(/C=N/Nc2cccc(C(F)(F)F)c2)cc1,76*,-5,2,i,-2,0
CCn1c(=O)c(C(=O)CN2c3ccccc3CC2C)c(N)n(Cc2ccccc2)c1=O (stereo not given),-16,4,5,i,0,4
Cc1ccc(CC(=O)NCCCc2ccccc2)cc1,60*,0,-1,i,0,-4
